Source: publication PMC8154590 (The Journal of antibiotics, 2021)
Structures can show the parent of a compound that is named as a salt.

Each compound was assayed on M. smegmatis 70S ribosome (spectinomycin site: helix-34 of 16S rRNA and RpsE protein) (assay: cell-free translation, luciferase read-out). Details: purified 70S ribosomes, firefly luciferase mRNA.
Format: biochemical, Mycolicibacterium smegmatis
Outline: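 Purified M. smegmatis 70S ribosomes were used in translation reactions programmed with firefly luciferase mRNA that was transcribed in vitro with T7 RNA polymerase. Inhibition was read as loss of luciferase activity. IC50 was taken as the drug concentration that inhibits luciferase activity by 50%.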

Structure (SMILES) | Ribosome translation inhibition IC50 [µg/mL]
CN[C@@H]1[C@H](O)[C@H](NC)[C@H]2O[C@@]3(O)C(=O)C[C@@H](C)O[C@H]3O[C@@H]2[C@@H]1Cl [compound 8, 6-Epi-chloro-6-deoxyspectinomycin dihydrochloride] | 54.7
CN[C@H]1C[C@@H](NC)[C@H](O)[C@H]2O[C@@H]3O[C@H](C)CC(=O)[C@]3(O)O[C@@H]21 [compound 9, 2-Deoxyspectinomycin dihydrochloride] | > 60
CN[C@H]1[C@@H](O)[C@@H](NC)C[C@H]2O[C@@H]3O[C@H](C)C[C@@](O)(CNCc4ccc(F)cc4)[C@]3(O)O[C@H]12 [compound 7, 6-Deoxy-3’-dihydro-3’(R)-[(4-fluorobenzyl)aminomethyl]spectinomycin trihydrochloride] | 23.3

The next lines start with the values.

Ribosome translation inhibition IC50 [µg/mL] | Structure (SMILES)
10.2 | CN[C@H]1C[C@@H](NC)[C@H](O)[C@H]2O[C@@H]3O[C@H](C)C[C@@H](NC(=O)Cc4ccccn4)[C@]3(O)O[C@@H]21 [compound 10, 2-Deoxy-3’-deoxy-3’-dihydro-3’(R)-[(pyridin-2-yl)acetylamino]spectinomycin dihydrochloride]
0.36 | CN[C@@H]1[C@H](O)[C@H](NC)[C@H]2O[C@@]3(O)C(=O)C[C@@H](C)O[C@H]3O[C@@H]2[C@H]1O [compound 1, Spectinomycin]
